In ChEMBL document CHEMBL2417508, “Synthesis and evaluation of a 125I-labeled iminodihydroquinoline-derived tracer for imaging of voltage-gated sodium channels” (Bioorg Med Chem Lett, 2013):

Legend:
[1] = Inhibition of voltage-gated sodium channel in rat brain homogenate; format: tissue-based
How it was run: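 Radioligand displacement of [3H]batrachotoxin binding was measured in rat brain homogenates, and IC50 was derived.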

[2] = biological target: Sodium channel protein type 2 subunit alpha (Rattus norvegicus, UniProt P04775); test: Inhibition of rat brain voltage-gated sodium channel subunit alpha Nav1.2-mediated current expressed in CHO cells; format: cell-based
[3] = Binding affinity to voltage-gated sodium channel in rat brain synaptosomal membranes; format: cell membranes
[4] = organism: Rattus norvegicus; test: Binding affinity to voltage-gated sodium channel in rat brain synaptosomal membranes relative to control; format: cell membranes

Sodium channel protein type 2 subunit alpha, sequence (P04775 whole entry): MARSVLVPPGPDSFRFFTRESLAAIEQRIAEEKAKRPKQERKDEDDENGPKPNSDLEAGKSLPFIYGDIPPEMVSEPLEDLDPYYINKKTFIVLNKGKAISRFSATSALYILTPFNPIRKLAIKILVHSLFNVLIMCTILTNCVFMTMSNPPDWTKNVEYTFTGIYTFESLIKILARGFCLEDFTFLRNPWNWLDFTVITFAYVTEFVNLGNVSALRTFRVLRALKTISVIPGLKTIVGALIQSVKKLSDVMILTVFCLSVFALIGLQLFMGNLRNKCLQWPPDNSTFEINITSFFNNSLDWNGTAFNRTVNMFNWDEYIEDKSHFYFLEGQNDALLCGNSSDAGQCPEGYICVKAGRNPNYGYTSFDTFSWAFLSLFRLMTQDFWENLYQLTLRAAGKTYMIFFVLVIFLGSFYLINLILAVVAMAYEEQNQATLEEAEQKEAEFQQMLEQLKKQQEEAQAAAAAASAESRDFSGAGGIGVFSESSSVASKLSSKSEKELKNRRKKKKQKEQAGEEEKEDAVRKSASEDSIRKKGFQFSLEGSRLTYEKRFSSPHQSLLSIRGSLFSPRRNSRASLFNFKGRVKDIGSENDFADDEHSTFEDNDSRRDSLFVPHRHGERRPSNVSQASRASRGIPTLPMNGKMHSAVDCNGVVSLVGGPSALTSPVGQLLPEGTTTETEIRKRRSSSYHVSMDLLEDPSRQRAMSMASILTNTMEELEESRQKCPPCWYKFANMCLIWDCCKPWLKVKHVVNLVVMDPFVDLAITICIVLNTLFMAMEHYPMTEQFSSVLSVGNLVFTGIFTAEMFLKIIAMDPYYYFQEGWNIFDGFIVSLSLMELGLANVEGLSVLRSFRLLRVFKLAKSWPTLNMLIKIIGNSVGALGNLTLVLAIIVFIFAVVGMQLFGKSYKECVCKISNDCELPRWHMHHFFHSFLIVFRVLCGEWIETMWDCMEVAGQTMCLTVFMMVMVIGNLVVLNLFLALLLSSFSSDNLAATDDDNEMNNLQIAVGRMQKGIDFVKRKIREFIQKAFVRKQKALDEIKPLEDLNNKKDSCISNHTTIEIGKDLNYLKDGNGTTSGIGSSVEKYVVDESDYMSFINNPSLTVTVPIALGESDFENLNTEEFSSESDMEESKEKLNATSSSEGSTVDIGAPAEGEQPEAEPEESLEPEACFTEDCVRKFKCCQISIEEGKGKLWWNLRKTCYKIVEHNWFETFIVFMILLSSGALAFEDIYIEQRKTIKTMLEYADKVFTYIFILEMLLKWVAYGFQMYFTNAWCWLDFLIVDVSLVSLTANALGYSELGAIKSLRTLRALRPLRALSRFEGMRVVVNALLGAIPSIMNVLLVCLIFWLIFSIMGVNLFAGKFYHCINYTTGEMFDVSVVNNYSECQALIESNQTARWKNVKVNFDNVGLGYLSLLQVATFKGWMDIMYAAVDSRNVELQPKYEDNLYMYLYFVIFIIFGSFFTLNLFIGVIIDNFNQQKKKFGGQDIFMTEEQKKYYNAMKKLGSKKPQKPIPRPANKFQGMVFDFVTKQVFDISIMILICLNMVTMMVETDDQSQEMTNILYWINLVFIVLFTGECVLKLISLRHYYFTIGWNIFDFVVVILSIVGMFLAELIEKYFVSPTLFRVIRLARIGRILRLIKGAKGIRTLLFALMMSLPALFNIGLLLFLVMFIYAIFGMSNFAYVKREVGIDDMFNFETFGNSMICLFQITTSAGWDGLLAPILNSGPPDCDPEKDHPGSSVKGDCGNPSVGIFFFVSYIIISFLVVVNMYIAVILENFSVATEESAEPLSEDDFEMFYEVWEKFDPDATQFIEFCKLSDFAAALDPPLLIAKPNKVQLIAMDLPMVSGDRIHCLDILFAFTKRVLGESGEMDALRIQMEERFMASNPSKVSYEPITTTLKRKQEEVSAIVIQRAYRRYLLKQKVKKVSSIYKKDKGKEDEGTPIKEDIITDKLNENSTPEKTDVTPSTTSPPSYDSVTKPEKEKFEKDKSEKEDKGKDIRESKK

IC50 [1]: 8.1 nM
IC50 [2]: 9 nM
Kd [3]: 2.2 nM
Bmax [4]: 5.4 pmol/mg
SMILES: CCCCC/N=c1\ccn(Cc2ccccc2)c2cc(Cl)ccc12
